# Assay results taken from article PMC3512081 (Journal of immunology (Baltimore, Md. : 1950), 2011).
# Values joined by “and” are separate entries in the source; they are usually repeats but may differ in a detail not shown here. Identical values can stand only once. Like-named read-outs stand apart in the source and are kept apart here.
# Experiments:
# [1] = test system: EG7 WT and GFP-transduced cells; assay: 3H-L-tryptophan uptake by IDO negative EG7 cells; assay type: cell-based, mouse
# Method in brief: (§1)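 EG7 mouse T lymphoma cells: wild-type, GFP-only lentivirus controls, or an IDO/GFP lentivirus-transduced clone. Cultured 48 h, washed, then held 20-30 min in PBS or sodium-free choline buffer (pH 7.4). 3H-L-tryptophan was added at 50 pmol/ml and incubated a fixed time at 37°C. Uptake was stopped by spinning cells through oil. Competitors: BCH, D- or L-Met titrations, glutamine. Duplicate samples. Ki fitted assuming one or two transport systems.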
# [2] = test system: WT and GFP-transduced Hela cells; assay: 3H-L-tryptophan uptake by IDO negative Hela cells; assay type: cell-based, human; settings: for effect of excess unlabelled amino acid on 3H-tryptophan uptake: IDO negative Hela cells, high concentration (5mM glycine, histidine, glutamine)
# Method in brief: (§2)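 HeLa cells were used untreated, GFP-transduced, human-IDO lentivirus-transduced, or given 1000 U/ml IFNγ for 48 h, and assayed at 90-100% confluence. Preincubated 20-30 min in PBS or choline buffer (pH 7.4). 3H-L-tryptophan was added at 50 pmol/ml, with initial-rate uptake over 3 min at 37°C. Stopped with 20mM L-lysine in ice-cold PBS, then NaOH/SDS lysis and scintillation counting. Competitors: BCH, D/L-Met, 5mM histidine, glycine or glutamine, and titrations. Triplicates, normalized; Student's t-test.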
# [3] = test system: IDO-transduced (C7) EG7 cells; assay: 3H-L-tryptophan uptake by IDO positive EG7 cells; assay type: cell-based, mouse; settings: for tryptophan uptake maintained: 0.05mM, EG7-C7 cells, absence of BCH; for fold lower affinity of the additional transporter versus the first transporter: IDO positive C7 cells, equation based on two independent systems; for effect on tryptophan uptake, inhibitor alone: IDO positive cells
# Method in brief: as §1
# [4] = test system: IDO-lentivirus transduced or IFN-γ treated Hela cells; assay: 3H-L-tryptophan uptake by IDO positive Hela cells; assay type: cell-based, human; settings: for effect of excess unlabelled amino acid on 3H-tryptophan uptake: high concentration (5mM glycine, histidine, glutamine); for Ki: read-out: Ki for 3H-tryptophan uptake
# Method in brief: as §2
# [5] = test system: IDO induced tryptophan transporter; assay type: cell-based, human; settings: for effect on tryptophan uptake in the presence of 2.5mM glutamine: IDO positive Hela cells, L-tryptophan at 2mM
# Method in brief: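 IFN-γ-treated or human IDO-lentivirus-transduced Hela cells are grown 48h to 90-100% confluence, washed, then preincubated 20-30 min in PBS or choline buffer (pH 7.4). Add 3H-L-tryptophan at 50pmol/ml with competing amino acid and take uptake at 37°C under initial-rate conditions over 3 min. Stop with 20mM L-lysine in ice-cold PBS, lyse in 1% NaOH/0.1% SDS, and count by liquid scintillation.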
# histidine uptake = assay: 14C-histidine uptake; assay type: cell-based; settings: data not shown
# activated human T cells = assay: Tryptophan uptake by activated human T cells; assay type: cell-based; settings: preliminary data, not shown
# [6] = WT and GFP-transduced Hela cells
compound,measurement,setting,value
"CSCC[C@@H](N)C(=O)O [D-Met, D-Methionine]",inhibition of tryptophan uptake,"[1]; 0.05mM, WT and GFP-expressing EG7 cells, absence of BCH",over 80%
same,effect on 3H-tryptophan uptake,[2]; [6],strongly inhibited
same,tryptophan uptake maintained,[3],greater than 40%
same,fold higher Ki in IDO positive cells than IDO negative cells,"[3]; EG7 cells, single uptake system calculation",approximately 10 fold
same,fold lower affinity of the additional transporter versus the first transporter,[3],10 fold
same,Ki,"[3]; read-out: Ki calculated based on a single tryptophan uptake system, IDO positive EG7 cells",100 to 300 µM
NCC(=O)O [glycine],effect of excess unlabelled amino acid on 3H-tryptophan uptake,[2],no effect
same,effect of excess unlabelled amino acid on 3H-tryptophan uptake,[4]; IDO positive Hela cells,no effect
"CSCC[C@H](N)C(=O)O [L-Met, L-methionine]",inhibition at 50 µM,"[1]; Mus musculus, EG7, read-out: inhibition of tryptophan uptake",> 80%
same,effect on 3H-tryptophan uptake,[2]; [6],strongly inhibited
same,tryptophan uptake maintained,[3],greater than 40%
same,fold lower affinity of the additional transporter versus the first transporter,[3],10 fold
"NC1(C(=O)O)CC2CCC1C2 (stereo not drawn) [BCH, 2-aminobicyclo-(2,2,1)-heptane-2-carboxylic acid]",effect on transporter-mediated 3H-L-tryptophan uptake,"[1]; high concentrations, EG7-WT and GFP cells, sodium-free",completely abolished
same,effect on 3H-tryptophan uptake,[2]; [6],strongly inhibited
same,Ki,"[2]; read-out: Ki for 3H-tryptophan uptake, control Hela cells",12 µM
same,effect on transporter-mediated 3H-L-tryptophan uptake,"[3]; high concentrations, IDO positive EG7 cells, sodium-free",completely abolished
same,effect on tryptophan uptake in the presence of 2.5mM glutamine,[5],no additional inhibition
same,Ki,[4]; IDO transduced Hela cells,~300 µM
same,Ki,[4]; IFN-γ treated Hela cells,~600 µM
"N[C@@H](Cc1c[nH]c2ccccc12)C(=O)O [tryptophan, L-tryptophan]",effect on uptake of 14C-histidine,histidine uptake,inhibited
same,effect of excess unlabelled amino acid on 3H-tryptophan uptake,[2],effectively competed
same,effect on tryptophan uptake in the presence of 2.5mM glutamine,[5],reduced to baseline
same,Ki,"[5]; read-out: Ki of the induced glutamine-resistant 3H-tryptophan transport, IDO positive tumor cells, 2.5mM glutamine",2.3 to 4.2 µM and 3 µM
same,calculated Ki compared between cell types,"[4]; Hela cells, IDO positive versus IDO negative",almost identical
same,effect of excess unlabelled amino acid on 3H-tryptophan uptake,[4]; IDO positive Hela cells,effectively competed
"CCN1C(=O)C=CC1=O [NEM, N-ethyl maleimide]","effect on tryptophan uptake, inhibitor alone",[3]; data not shown,minimal effect
"CNC(C)(C)C(=O)O [MeAIB, methyl-aminoisobutyric acid]","effect on tryptophan uptake, inhibitor alone",[3]; data not shown,minimal effect
NC(=O)CC[C@H](N)C(=O)O [glutamine],effect on uptake of 14C-histidine,histidine uptake,inhibited
same,tryptophan uptake in the presence of glutamine,"[1]; WT and GFP-transduced EG7 cells, data not shown",inhibited
same,effect of excess unlabelled amino acid on 3H-tryptophan uptake,[2],completely inhibited
same,effect of glutamine alone on tryptophan uptake,[2]; [6],completely abolished
same,tryptophan uptake in the presence of glutamine,"[3]; murine EG7-IDO positive cells, data not shown",resistant to inhibition
same,sensitivity of tryptophan uptake to inhibition,activated human T cells,highly sensitive to inhibition
same,tryptophan uptake maintained,"[4]; 5mM, IDO positive Hela cells",over 50%
same,fold increase in Ki for IDO positive cells compared with IDO negative controls,[4]; Hela cells,10 fold
same,effect of excess unlabelled amino acid on 3H-tryptophan uptake,[4]; IDO positive Hela cells,a proportion of the tryptophan uptake was retained
N[C@@H](Cc1ccc(O)cc1)C(=O)O [tyrosine],effect on tryptophan uptake in the presence of 2.5mM glutamine,[5],little additional effect
N[C@@H](Cc1ccccc1)C(=O)O [phenylalanine],effect on tryptophan uptake in the presence of 2.5mM glutamine,[5],inhibited
same,inhibition of tryptophan uptake in the presence of glutamine,"[5]; IFN-γ-treated and IDO transduced Hela cells, 2.5mM glutamine",over 50%
N[C@@H](Cc1c[nH]cn1)C(=O)O [histidine],effect on uptake of 14C-histidine,histidine uptake,inhibited
same,effect of excess unlabelled amino acid on 3H-tryptophan uptake,[2],completely inhibited
same,fold increase in Ki for IDO positive cells compared with IDO negative controls,[4]; Hela cells,10 fold
same,effect of excess unlabelled amino acid on 3H-tryptophan uptake,[4]; IDO positive Hela cells,a proportion of the tryptophan uptake was retained
"N[C@@H](Cc1ccc(O)c(O)c1)C(=O)O [L-Dopa, L-3,4-dihydroxyphenylalanine]",effect on tryptophan uptake in the presence of 2.5mM glutamine,[5],inhibited
N[C@H](Cc1c[nH]c2ccccc12)C(=O)O [D-tryptophan],effect on tryptophan uptake in the presence of 2.5mM glutamine,[5],minimal inhibition
